The record followed here is article PMC9474599 (Immunity, 2022).

“Also recorded” adds a separate entry of the source. *1 amine or outer side, *2 acyl side, *3 side chain or, on linkers, in order; H or OH if unused. Where a SMILES comes first, the peptide text is derived from it. Bridges are numbered along the chain shown (N, C = ends). Where no end group is shown, it is not given here. [ ]: non-standard residue; d: D form. The star is where a group is joined. X1 = CC(=O)NC(C(=O)OC(C(C)C)C(N[*:1])C(=O)[*:2])C(O)C(C)C; Biotin = O=C1N[C@H]2[C@H](CS[C@H]2CCCCC(=O)*)N1; PhLac = O=C(O)[CH](O)Cc1ccccc1; NMeT = CN[CH](C(=O)O)[CH](C)O; NMeA = CN[CH](C)C(=O)O; NMeDha = C=C(NC)C(=O)O

In assay [1] the test system is bone marrow neutrophils. Kind of assay: Western blot of IL-1β release from neutrophils. The format is cell-based, mouse. To be noted: for Inhibition of hBD3-mediated IL-1β release: WT neutrophils, inhibitor 10μM added together with LTA, n=3. (In western blotting, separated proteins are transferred to a membrane and probed.)
In assay [2] the test system is bone marrow neutrophils. Kind of assay: IL-1β and Cxcl2 release from neutrophils. The format is cell-based, mouse. An outline of the steps:
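MACS-purified bone marrow neutrophils were primed with 1 μg/mL S. aureus lipoteichoic acid for 2 h. hBD3 or mBD14 was then added at 10 μM final. After a further 2 h, supernatants were collected and cells lysed in RIPA buffer. IL-1β and Cxcl2 were measured in both fractions by DuoSet ELISA. 5 mM ATP served as positive control.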

Assay [3] deals with neutrophils. In words: Neutrophil elastase release. To be noted: Mrgpra2 dKO mouse neutrophils; hBD3 0-10 μM or 10 μM mBD14, one hour; n=5. In kind it is cell-based. An outline of the steps: (§1)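 Bone marrow neutrophils were MACS-purified from 8-10-week-old C57BL/6J-background mice of both sexes, with >90% purity by flow cytometry. 2×10^5 cells in RPMI were incubated 1 h with 0, 1, 5 or 10 μM hBD3 or 10 μM mBD14, both dissolved in RPMI. Elastase and MPO in the supernatant were quantified by DuoSet sandwich ELISA.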

A further assay concerns the target T1, Mrgpra2b (Mus musculus, UniProt Q91WW4).
T1 sequence (Q91WW4 1-305): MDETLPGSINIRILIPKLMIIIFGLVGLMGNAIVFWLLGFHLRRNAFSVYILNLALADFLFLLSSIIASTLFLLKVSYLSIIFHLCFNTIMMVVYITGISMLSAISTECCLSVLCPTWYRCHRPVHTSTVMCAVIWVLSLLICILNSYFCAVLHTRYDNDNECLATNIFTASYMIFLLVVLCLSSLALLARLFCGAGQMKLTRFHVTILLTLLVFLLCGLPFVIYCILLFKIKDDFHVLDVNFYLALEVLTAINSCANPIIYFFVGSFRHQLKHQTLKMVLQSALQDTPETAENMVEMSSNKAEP
In words: FLIPR intracellular Ca2+ mobilization, HEK cells expressing Mrgpra2b. In kind it is cell-based. To be noted: for Mrgpra2 receptor activation: FLIPR Ca2+ mobilization, Figure S1E (negative peptides), Figure 1E.

Assay [4] has as its system neutrophils. In words: Neutrophil myeloperoxidase. The format is cell-based. To be noted: Mrgpra2 dKO mouse neutrophils; hBD3 0-10 μM or 10 μM mBD14, one hour; n=5. In short, it runs like this: as §1
Assay [5] deals with T2, Mrgpra2b-GFP (Mus musculus, UniProt Q91WW4).
T2 sequence (Q91WW4 1-305): T1 sequence (Q91WW4 1-305)
In words: co-IP of biotin-hBD3 with Mrgpra2b-GFP. In kind it is binding. The note with it: 10μM biotin-hBD3, 4°C overnight, anti-GFP beads, anti-biotin western blot.

The subject of assay [6] is bone marrow neutrophils. Kind of assay: Proteome profiler array of neutrophil cytokines and chemokines. The format is cell-based, mouse. To be noted: S. aureus LTA 1 μg/mL alone (signal 1), vs control.
In the next assay the test system is S. aureus. Kind of assay: Intradermal S. aureus skin infection, bacterial bioluminescence. The format is in vivo, Staphylococcus aureus USA300 LAC::lux in mouse. The note with it: 100ng each, co-injected with S. aureus; bioluminescence 24 hours post-infection; n=8-36.
The target in a further assay is MRGPRX3-FLAG (human) (UniProt Q96LB0).
Sequence of MRGPRX3-FLAG (human) (Q96LB0 whole entry): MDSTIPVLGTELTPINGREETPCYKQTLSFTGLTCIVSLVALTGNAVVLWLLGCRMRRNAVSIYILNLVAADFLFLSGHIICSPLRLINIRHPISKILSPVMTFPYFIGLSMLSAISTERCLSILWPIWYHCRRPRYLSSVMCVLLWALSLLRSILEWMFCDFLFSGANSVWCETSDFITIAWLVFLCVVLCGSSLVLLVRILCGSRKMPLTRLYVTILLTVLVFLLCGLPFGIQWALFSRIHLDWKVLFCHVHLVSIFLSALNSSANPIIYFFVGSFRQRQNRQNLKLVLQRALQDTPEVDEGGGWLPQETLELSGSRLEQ
Assay [7] has as its target T3, Mrgpra2b-GFP (mouse, UniProt Q91WW4 1-305).
T3 sequence (looked up): T1 sequence (Q91WW4 1-305)
In words: flow cytometry on cells. (In general: In flow cytometry, cells or beads pass a laser one at a time.)

[8] abbreviates: ELISA, LTA 1 μg/mL 2 hours, then 10 μM hBD3 or mBD14 for 2 hours, n=5.

Broadly, the EC50 is the concentration that produces a half-maximal response. Low values mean an effect from little substance, high ones a need for much substance. What is called Kd is the equilibrium constant for the complex coming apart. The low end stands for higher affinity, the high end for lower affinity.

Consider `CC(C)[C@H](NC(=O)c1ccc2ccccc2n1)C(=O)N[C@@H](CC(=O)O)C(=O)COc1c(F)cccc1F` [Q-VD-OPh], for which, in the assay on bone marrow neutrophils [1], the “Inhibition of hBD3-mediated IL-1β release” value is “inhibited; also recorded: effectively reduced IL-1β release from WT neutrophils in response to hBD3”.
Regarding `C=C1C(=O)NC(C)C(=O)N(C)C(C)C(=O)NC(C(OC(=O)C(NC(C)=O)C(O)C(C)C)C(C)C)C(=O)N(C)C(C(C)OC)C(=O)OC(C)C(NC(C)=O)C(=O)OC(Cc2ccccc2)C(=O)N1C` (stereo not shown) [YM-254890] (Ac-T[PhLac][NMeDha]A[NMeA][X1][NMeT](Me); ester 1-C; configuration not given here), in the assay with bone marrow neutrophils [1], the “Inhibition of hBD3-mediated IL-1β release” value is given as “inhibited”.
“FLPKTLRKFFCRIRGGRCAVLNCLGKEEQIGRCSNSGRKCCRKKK (disulfide 11-40, 18-33, 23-41) [mBD14]”: the “Synthesis of IL-1β or Cxcl2, defensin alone” value in the assay with bone marrow neutrophils [2] (ELISA, total = secreted + intracellular, defensin alone, no LTA, n=5) is “did not induce the synthesis of IL-1β or Cxcl2”. For the same molecule, in the assay with bone marrow neutrophils [2] (setting [8]), the “Cxcl2 release, LTA-primed Mrgpra2 dKO neutrophils” value is reported as “did not respond to hBD3 or mBD14”; the “Cxcl2 release, LTA-primed WT neutrophils” value is “released IL-1β and Cxcl2 in response to hBD3 or mBD14 stimuli; also recorded: significant increase in the amount of IL-1β and Cxcl2”; the “IL-1β release, LTA-primed Mrgpra2 dKO neutrophils” value is listed as “did not respond to hBD3 or mBD14”; the “IL-1β release, LTA-primed WT neutrophils” value was “released IL-1β and Cxcl2 in response to hBD3 or mBD14 stimuli; also recorded: significant increase in the amount of IL-1β”. Further, in the assay with neutrophils [3], the “Elastase release, Mrgpra2 dKO neutrophils” value was “did not respond to hBD3 or mBD14 stimuli”. For the same molecule, at Mrgpra2b, the concentration for a half-maximal effect (EC50) came to 18.7 µM and the Mrgpra2 receptor activation entry is “evoked robust receptor activation”. In addition, in the assay with neutrophils [4], the “MPO release, Mrgpra2 dKO neutrophils” value was “did not respond to hBD3 or mBD14 stimuli”.
Consider “mBD2: mouse peptide, printed as 'mBD1, 2, 4' (AVGSLKSIGYEAELDHCHTNGGYCVRAICPPSARRPGSCFPEKNPCCKYMK; UniProt P82020 21-71, looked up)”, for which, in the assay with Mrgpra2b, the Mrgpra2 receptor activation result was “did not trigger receptor activation”.
On to “hBD4: Human peptide, printed as 'hBD1, 2 and 4' (EFELDRICGYGTARCRKKCRSQEYRIGRCPNTYACCLRKWDESLLNRTKP; UniProt Q8WTQ1 23-72, looked up)”, for which, in the assay with Mrgpra2b, the Mrgpra2 receptor activation entry was “did not trigger receptor activation”.
For the molecule “Biotin-GIINTLQKYYCRVRGGRCAVLSCLPKEEQIGKCSTRGRKCCRRKK (disulfide 11-40, 18-33, 23-41) [biotin-hBD3]”, the “Co-precipitation with Mrgpra2b-GFP” value on Mrgpra2b-GFP [5] is listed as “co-precipitated only with Mrgpra2b-GFP; also recorded: could be co-precipitated”.
In the case of “hBD1: Human peptide hBD1 (DHYNCVSSGGQCLYSACPIFTKIQGTCYRGKAKCCK; UniProt P60022 33-68, looked up)”, the Mrgpra2 receptor activation result in the assay with Mrgpra2b is “did not trigger receptor activation”.
“KKINNPVSCLRKGGRCWNRCIGNTRQIGSCGVPFLKCCKRK (disulfide 9-37, 16-30, 20-38) [mBD3]” registered an EC50 at Mrgpra2b of 42.8 µM.
As for lipoteichoic acid [LTA], the “IL-1β production and release by LTA alone” value in the assay on bone marrow neutrophils [2] (S. aureus LTA 1 μg/mL alone (signal 1), Figure 7A, D) was “induced the production of IL-1β, but the cytokine was not released from the cells”. Further, the “Priming effect of LTA, WT versus Mrgpra2 dKO neutrophils” value in the assay on bone marrow neutrophils [2] (S. aureus LTA 1 μg/mL, Figure 7A, C, D) is reported as “did not differ between WT or Mrgpra2 dKO neutrophils”. Further, in the assay on bone marrow neutrophils [6], the “Release of IL-1ra, Ccl3, Ccl4, Cxcl2 and TNFα by LTA alone” value was “triggered the release of more IL-1ra, Ccl3, Ccl4, Cxcl2 and TNFα compared to the control”. In addition, the “Production of pro-IL-1β by LTA” value with bone marrow neutrophils [1] (S. aureus LTA 1 μg/mL, WT and Mrgpra2 dKO neutrophils) is “induced the production of pro-IL-1β in both WT and Mrgpra2 dKO neutrophils”.
For “hBD2: Human peptide, printed as 'hBD1, 2 and 4' (GIGDPVTCLKSGAICHPVFCPRRYKQIGTCGLPGTKCCKKP; UniProt O15263 24-64, looked up)”, in the assay with Mrgpra2b, the Mrgpra2 receptor activation entry is recorded as “did not trigger receptor activation”.
Still for that read-out and setting: in the case of “mBD1: mouse peptide mBD1 (DQYKCLQHGGFCLRSSCPSNTKLQGTCKPDKPNCCKS; UniProt P56386 33-69, looked up)” it was “did not trigger receptor activation”.

B1: Cxcl2: recombinant mouse Cxcl2, R&D (protein, UniProt P10889 28-100, looked up)
C-X-C motif chemokine 2: AVVASELRCQCLKTLPRVDFKNIQSLSVTPPGPHCAQTEVIATLKGGQKVCLDPEAPLVQKIIQKILNKGKAN
On to B1, for which, in the assay with S. aureus, the “Bacterial load / anti-S. aureus rescue, Def cKO mice” value is “did not rescue Mrgpra2 or Def KO phenotypes; also recorded: did not alter the mutant phenotypes” and the “Bacterial load / anti-S. aureus rescue, Mrgpra2 dKO mice” value is on record as “did not rescue Mrgpra2 or Def KO phenotypes; also recorded: did not alter the mutant phenotypes”.
As for GIINTLQKYYCRVRGGRCAVLSCLPKEEQIGKCSTRGRKCCRRKK (ends and bridges not checked; cysteine pairing not given here) [Human beta-defensin 3], the EC50 of FLIPR intracellular calcium mobilization in HEK cells expressing MRGPRX3 with MRGPRX3-FLAG (human) turned out to be 10.8 µM.
In the assay with Mrgpra2b-GFP [7], Biotin-GIINTLQKYYCRVRGGRCAVLSCLPKEEQIGKCSTRGRKCCRRKK (peptide, UniProt P81534 23-67, looked up, ends and bridges not checked) [N-terminal biotinylated human beta-defensin 3] had a Kd of 15.9 µM.

B2: IL-1β: Recombinant IL-1β, R&D systems 401-ML (protein, UniProt P10749 118-269, looked up)
Interleukin-1 beta: VPIRQLHYRLRDEQQKSLVLSDPYELKALHLNGQNINQQVIFSMSFVQGEPSNDKIPVALGLKGKNLYLSCVMKDGTPTLQLESVDPKQYPKKKMEKRFVFNKIEVKSKVEFESAEFPNWYISTSQAEHKPVFLGNNSGQDIIDFTMESVSS
Turning to B2, in the assay with S. aureus, the “Bacterial load / anti-S. aureus rescue, Def cKO mice” value was “rescued the anti-S. aureus defect of Mrgpra2 dKO and Def cKO mice; also recorded: significantly reduced the bacterial load”; the “Bacterial load / anti-S. aureus rescue, Mrgpra2 dKO mice” value is “rescued the anti-S. aureus defect of Mrgpra2 dKO and Def cKO mice; also recorded: significantly reduced the bacterial load”.
